Calls of active or inactive are those of the source. No cut-off for these calls is given here.
Experiments:
Mus musculus [1] = assay: Hematotoxicity in ip dosed B6D2F1 mouse assessed as decrease in WBC count; format: organism-based; settings: in vivo
In short: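 Healthy female B6D2F1 mice, 10 per group, were dosed i.p. three times a week for five consecutive weeks (15 doses). Each compound was given at two dose levels chosen relative to its MTD, in DMSO/saline 5:95 v/v. Mice were sacrificed 3 days after the last dose, and platelet, RBC and WBC counts were taken by Coulter counter. Data are mean ± SEM.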

LoVo = assay: Antiproliferative activity against LoVo cells after 72 hrs by MTT assay; format: functional, cell-based, Homo sapiens; settings: Homo sapiens, LoVo, 72 h
In short: (§1)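 Cells cultured with each compound for three days; growth then read by the MTT colorimetric assay and reported as IC50 (µM).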

PC-3 [2] = assay: Induction of apoptosis in human PC3 cells assessed as procaspase-8 activation; format: functional, cell-based
DU-145 [3] = assay: Induction of senescence in human DU145 cells; format: functional, cell-based
In short: (§2)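 SA-β-galactosidase staining of PC-3 and DU-145 prostate cancer cells after 72 h at 10 µM; adriamycin 20 nM as positive control; expressed as percentage of positively stained cells.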

PC-3 [4] = assay: Induction of apoptosis in human PC3 cells assessed as procaspase-9 activation; format: functional, cell-based
In short: (§3)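 PC-3 and DU-145 cells treated over 72 h at 1 and 10 µM, compared with untreated cells. p53, PARP cleavage and procaspase-3/-9 activation assessed by immunoblotting.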

[5] = Antiproliferative activity against U373MG cells after 72 hrs by MTT assay; format: functional, cell-based, Homo sapiens, U-373MG ATCC; settings: Homo sapiens, U373 MG, 72 h; in short: as §1
PC-3 [6] = assay: Induction of senescence in human PC3 cells; format: functional, cell-based; in short: as §2
DU-145 [7] = assay: Induction of apoptosis in human DU145 cells assessed as procaspase-8 activation; format: functional, cell-based
MCF7 = assay: Antiproliferative activity against MCF7 cells after 72 hrs by MTT assay; format: functional, cell-based, Homo sapiens; settings: Homo sapiens, MCF7, 72 h; in short: as §1
Mus musculus [8] = assay: Hematotoxicity in B6D2F1 mouse assessed as WBC count at 80 mg/kg, po; format: organism-based; set-up: dose 80 mg/kg, route oral; settings: in vivo
L1210 [9] = assay: Antitumor activity in L1210 cells xenografted B6D2F1 mouse at 80 mg/kg, ip relative to control; format: functional; settings: route intraperitoneal
In short: (§4)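 Mice grafted with L1210 leukaemia cells on day 0, then dosed i.p. four times weekly on days 1-4 and 8-11. Five mice per group. Outcome is %T/C, the median survival of treated over control. Kruskal-Wallis test followed by Dunn comparisons against control.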

Mus musculus [10] = assay: Hematotoxicity in B6D2F1 mouse assessed as platelet count at 40 mg/kg, iv; format: organism-based; set-up: dose 40 mg/kg, route intravenous; settings: in vivo
L1210 [11] = assay: Antitumor activity in L1210 cells xenografted B6D2F1 mouse at 40 mg/kg, ip relative to control; format: functional; settings: route intraperitoneal; in short: as §4
PC-3 [12] = assay: Induction of autophagy in human PC3 cells by acridine orange staining at 10 uM after 72 hrs; format: functional
Mus musculus [13] = assay: Hematotoxicity in B6D2F1 mouse assessed as platelet count at 120 mg/kg, po; format: organism-based; set-up: dose 120 mg/kg, route oral; settings: in vivo
L1210 [14] = assay: Antitumor activity in L1210 cells xenografted B6D2F1 mouse at 20 mg/kg, ip relative to control; format: functional; settings: route intraperitoneal; in short: as §4
A549 [15] = assay: Antitumor activity against human A549 cells xenografted in mouse at 10 mg/kg, iv; format: functional, organism-based; set-up: dose 10 mg/kg
In short: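 Human A549 NSCLC cells grafted orthotopically into the lungs of immunocompromised mice. Compound given i.v. at 10 mg/kg. Survival gain assessed by survival curve analysis.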

DU-145 [16] = assay: Induction of apoptosis in human DU145 cells assessed as procaspase-9 activation; format: functional, cell-based; in short: as §3
DU-145 [17] = assay: Induction of apoptosis in human DU145 cells assessed as p53 activation; format: functional, cell-based; in short: as §3
Mus musculus [18] = assay: Hematotoxicity in B6D2F1 mouse assessed as WBC count at 20 mg/kg, iv; format: organism-based; set-up: dose 20 mg/kg, route intravenous; settings: in vivo
L1210 [19] = assay: Antitumor activity in L1210 cells xenografted B6D2F1 mouse at 10 mg/kg, ip relative to control; format: functional; settings: route intraperitoneal; in short: as §4
DU-145 [20] = assay: Induction of apoptosis in human DU145 cells at 10 uM after 72 hrs; format: functional
In short: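 Prostate cancer cells exposed for 72 h to 0, 1 or 10 µM. Apoptosis quantified by flow cytometry after Annexin V-FITC staining.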

Mus musculus [21] = assay: Hematotoxicity in B6D2F1 mouse assessed as WBC count at 120 mg/kg, po; format: organism-based; set-up: dose 120 mg/kg, route oral; settings: in vivo
Mus musculus [22] = assay: Hematotoxicity in B6D2F1 mouse assessed as RBC count at 20 mg/kg, iv; format: organism-based; set-up: dose 20 mg/kg, route intravenous; settings: in vivo
Mus musculus [23] = assay: Hematotoxicity in B6D2F1 mouse assessed as RBC count at 160 mg/kg, po; format: organism-based; set-up: dose 160 mg/kg, route oral; settings: in vivo
Mus musculus [24] = assay: Hematotoxicity in B6D2F1 mouse assessed as platelet count at 160 mg/kg, po; format: organism-based; set-up: dose 160 mg/kg, route oral; settings: in vivo
Mus musculus [25] = assay: Hematotoxicity in B6D2F1 mouse assessed as RBC count at 40 mg/kg, iv; format: organism-based; set-up: dose 40 mg/kg, route intravenous; settings: in vivo
A549 [26] = assay: Antiproliferative activity against A549 cells after 72 hrs by MTT assay; format: functional, cell-based, Homo sapiens; settings: Homo sapiens, A549, 72 h; in short: as §1

What does the source list for CN(C)CCN1C(=O)c2cccc3cc(NC(=O)NC(=O)C(Cl)(Cl)Cl)cc(c23)C1=O?
Activity (Mus musculus [1]): Non-toxic; IC50 (LoVo): 900 nM; Activity (PC-3 [2]): inactive; Activity (DU-145 [3]): Active; Activity (PC-3 [4]): inactive; IC50 [5]: 900 nM; Activity (PC-3 [6]): inactive; Activity (DU-145 [7]): inactive; IC50 (MCF7): 1800 nM; Activity (Mus musculus [8]): 3.21 10^3 /uL; Activity (L1210 [9]): >300%; Activity (Mus musculus [10]): 430 10^3 /uL; Activity (L1210 [11]): 272%; Activity (PC-3 [12]): 35%; Activity (Mus musculus [13]): 977 10^3 /uL; Activity (L1210 [14]): 205%; Activity (A549 [15]): Active; Activity (DU-145 [16]): inactive; Activity (DU-145 [17]): inactive; Activity (Mus musculus [18]): 2.92 10^3 /uL; Activity (L1210 [19]): 197%; Activity (DU-145 [20]): 15%; Activity (Mus musculus [21]): 2.85 10^3 /uL; Activity (Mus musculus [22]): 9.09 10^6 /uL; Activity (Mus musculus [23]): 10.13 10^6 /uL; Activity (Mus musculus [24]): 1005 10^3 /uL; Activity (Mus musculus [25]): 9.1 10^6 /uL; IC50 (A549 [26]): 900 nM
